In experiment [1] the test system is Drosophila melanogaster. Put plainly: Adulticidal activity against adult Drosophila melanogaster (males/females 1:1 ratio) assessed as mortality at 1 ng/adult measured after 3 hr. In kind it is functional, organism-based.
Experiment [2] deals with Drosophila melanogaster. Put plainly: Adulticidal activity against adult Drosophila melanogaster (males/females 1:1 ratio) assessed as mortality measured after 3 hr. In kind it is functional. Put shortly: (§1)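 Topical dose applied to the abdomen of ice-immobilised adults, 5–7 days old, in 0.5 μL acetone. Controls received acetone only. Flies were held at 25 °C, RH >60%, on a 12 h light/dark cycle. Thirty flies per dose, three replicates. Survival was recorded 3 h after treatment. Mortality means inability to move, with recovery checked.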

Experiment [3] concerns Drosophila melanogaster. Put plainly: Adulticidal activity against adult Drosophila melanogaster (males/females 1:1 ratio) assessed as mortality at 20 ng/adult measured after 3 hr. In kind it is functional, organism-based. An outline of the steps: as §1
For experiment [4], the system named is Drosophila melanogaster. The experiment can be described thus: Adulticidal activity against adult Drosophila melanogaster (males/females 1:1 ratio) assessed as mortality at 0.5 ng/adult measured after 3 hr. The class given is functional, organism-based.
In experiment [5] the test system is Drosophila melanogaster. The experiment can be described thus: Adulticidal activity against adult Drosophila melanogaster (males/females 1:1 ratio) assessed as mortality at 2 ng/adult measured after 3 hr. In kind it is functional, organism-based. Put shortly: as §1

Active and inactive are the calls of the source. The rule behind the calls is not given here.

Consider `C[C@H]1CC=CC(=O)O1` [(+)-(6S)-PARASORBIC ACID], for which the result in the experiment with Drosophila melanogaster [1] and with Drosophila melanogaster [4] was inactive. In addition, the LD50 in the experiment with Drosophila melanogaster [2] was found to be 1.44 µg. In addition, the result in the experiment with Drosophila melanogaster [3] and in the experiment on Drosophila melanogaster [5] was Active.
As to `C=C(C)[C@H]1Cc2c(ccc3c2O[C@@H]2COc4cc(OC)c(OC)cc4[C@@H]2C3=O)O1` [ROTENONE], the LD50 with Drosophila melanogaster [2] worked out at 3.68 µg.
Consider `COc1ccc2c(c1OC)CN1CCc3cc4c(cc3[C@@H]1C2)OCO4` [CANADINE], for which, in the experiment on Drosophila melanogaster [2], the LD50 is 2.5 µg.
As for `C[C@@H]1CC[C@H]2[C@H](C)CC[C@@H](c3ccoc3)N2C1` [(-)-7-EPI-DEOXYNUPHARIDINE], the LD50 in the experiment with Drosophila melanogaster [2] amounted to 0.9 µg.

These data come from ChEMBL document CHEMBL3045078, “Insecticidal effect and chemical composition of the volatile oil from Bergenia ligulata” (2011).
